Sampled rows, rich in hits. Any-hit rate of the full collection: about 1.8%.
Scp-1 inhibitor: Scp-1 (human) phosphatase inhibition; Q9GZU7; Recombinant Scp1, phosphopeptide, malachite green phosphate absorbance; inhibition, % at 20 µM; 340,000 tested, 0.88% active;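 active means inhibition above about 50% at 20 µM, limit read from the data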
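Test system: SCP-1 catalytic domain; Buffer or medium: Acidic Tris acetate buffer with magnesium and detergent; Also added: Phosphorylated 17-residue peptide substrate; Compound: single 20 µM dose, 1% DMSO; Schedule: enzyme reaction 45 min at room temperature, colour 5 min, stabilisation 30 min; Signal: Phosphate-binding colour reagent, absorbance read at 630 nm.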
HKDC1 inh: inhibitors of human hexokinase HKDC1; Q2TB90; recombinant HKDC1, G6PDH/diaphorase resazurin coupled fluorescence; inhibition, % at 20 µM; 340,000 tested, 0.16% active; AID 493160;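 active means inhibition above about 35% when tested at 20 µM, limit read from the data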
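Test system: recombinant HKDC1 (HK5) hexokinase enzyme, produced in-house; Amount: enzyme 5 µg/mL final; Buffer or medium: Tris pH 8.0 buffer with MgCl2, Tween-20, BSA, BME; Reagent: glucose and ATP substrates; Doses: 20 µM test compound, 1% DMSO; Incubation: 90 min reaction incubation at room temperature, dark; Detection: resorufin fluorescence at 613 nm.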
STEP block: inhibitors of human striatal-enriched phosphatase STEP | P54829 | recombinant STEP, OMFP fluorogenic substrate, fluorescence | inhibition, % at 20 µM | 360,000 tested, 0.25% active | AID 588621;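 active means inhibition at 20 µM, scaled per plate between control wells, above about 37%, limit read from the data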
Target sequence (P54829 whole entry, looked up): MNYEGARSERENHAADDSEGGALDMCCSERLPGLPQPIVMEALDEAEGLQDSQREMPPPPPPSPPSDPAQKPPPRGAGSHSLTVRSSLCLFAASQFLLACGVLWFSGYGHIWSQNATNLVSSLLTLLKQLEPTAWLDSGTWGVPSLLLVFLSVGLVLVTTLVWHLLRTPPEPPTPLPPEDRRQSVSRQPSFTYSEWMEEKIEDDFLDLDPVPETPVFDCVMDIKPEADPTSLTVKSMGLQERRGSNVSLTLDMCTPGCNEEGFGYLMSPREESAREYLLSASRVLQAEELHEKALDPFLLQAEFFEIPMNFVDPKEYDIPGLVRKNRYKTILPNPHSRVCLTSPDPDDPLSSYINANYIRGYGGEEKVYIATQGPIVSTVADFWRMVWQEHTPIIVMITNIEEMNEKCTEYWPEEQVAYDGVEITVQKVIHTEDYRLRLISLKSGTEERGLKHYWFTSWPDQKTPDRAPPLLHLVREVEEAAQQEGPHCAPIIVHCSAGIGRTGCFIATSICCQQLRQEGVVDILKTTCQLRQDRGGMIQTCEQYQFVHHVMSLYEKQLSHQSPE
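Assay system: isolated STEP enzyme. Buffer or medium: pH 6.0 Bis-Tris with DTT and Tween 20. Also added: fluorogenic phosphatase substrate OMFP at 25 µM final. Dosing: 20 µM, 1% DMSO. Timing: 20 min reaction, room temperature, in the dark. Measured by: fluorescence intensity, excitation 480 nm, emission 540 nm. Evaluation: normalized % inhibition.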
DNMT1 inh: blocks human DNA methyltransferase DNMT1; 360,000 tested, 0.83% active; DNMT1 molecular beacon, Hinp1I cleavage, fluorescence; P26358; inhibition (reported as % activation of signal), % at 10 µM; AID 588458; in the data active means inhibition above about 50%
LMPTP inh: LMPTP (human) inhibition | P24666 | recombinant LMPTP-A, OMFP fluorogenic substrate, fluorescence intensity | inhibition, % at 20 µM | 360,000 tested, 0.22% active;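 active means compounds that cut the enzyme signal by at least half of the control window in the single-dose screen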
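Assay system: LMPTP-A enzyme. Input: 0.625 nM LMPTP-A final. Probe or stimulus: 400 µM OMFP. Compound dosing: single 20 µM dose. Schedule: 50 min dark incubation at room temperature. Detection: fluorescence intensity of OMFP turnover product. Read-out: percent inhibition versus substrate-only and uninhibited controls. Benchmarks: no-enzyme low control, uninhibited high control.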
SUMO1-SIM PPI: alters human SUMO1 binding to SIM partners | P63165 | SUMO1 binding to a labelled peptide, TR-FRET, 1 h | inhibition, % at 20 µM | 360,000 tested, 0.33% active; in the data active means inhibition above about 37%
Target sequence (P63165 whole entry, looked up): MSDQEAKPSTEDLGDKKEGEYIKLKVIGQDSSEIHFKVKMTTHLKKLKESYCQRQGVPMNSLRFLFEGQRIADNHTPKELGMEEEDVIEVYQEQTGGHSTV
Beacon interf DR: counter-screen for DNMT1 inhibitors: spectral interference, dose response | shares compounds with DNMT1 inh | molecular beacon fluorescence | IC50, µM | 200 tested, under 10 active; call rule not given here
DNMT1 inh conf: confirmation of human DNMT1 inhibitors; shares compounds with DNMT1 inh; DNMT1 molecular beacon HinP1I cleavage, fluorescence; inhibition, % at 10 µM; 2,300 tested, 8% active;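 active means average inhibition of at least 30% in the single-concentration confirmation test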
DNMT1 interf: shows spectral interference in the DNMT1 beacon assay; shares compounds with DNMT1 inh; DNMT1 molecular beacon spectral interference counterscreen, fluorescence 485/520; activation (fluorescence interference), % at 10 µM; 2,300 tested, 1% active; AID 602387;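 active means activation of at least 30% at 10 µM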;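 further: DNMT1 catalytic domain with a HinP1I cleavage step and a FAM/dabcyl DNA beacon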
Hits are given with their value; - = inactive; . = no result shown.

SMILES	Scp-1 inhibitor	HKDC1 inh	STEP block	DNMT1 inh	LMPTP inh	SUMO1-SIM PPI	DNMT1 inh conf	DNMT1 interf	others
C=CCn1c(N)c(C(=O)OCCC)c2nc3ccccc3nc21	-	-	-	60	-	-	-	-
O=C(NCc1ccc2c(c1)OCO2)c1cc2ncc(Br)cn2n1	72	-	-	71	52	-	-	-
CC(C)CC(=O)Nc1ccc(C(=O)COC(=O)CN2C(=O)NC3(CCCCC3C)C2=O)cc1 (stereo not drawn)	-	-	-	-	-	-	.	.
CCc1cccc(NC(=O)Cn2c3[n+](c4ccc(C(F)(F)F)cc42)CCCCC3)c1	-	-	-	-	-	-	.	.
O=C(O)c1ccc2c3c(cccc13)C(=O)N(c1ccccc1)C2=O	-	-	-	63	-	-	-	-
CCC(=O)c1ccc(OCC(=O)OCC(=O)N2c3ccccc3NC(=O)C2(C)C)cc1	-	-	-	-	-	-	.	.
CN1/C(=C\C(=O)c2cccc([N+](=O)[O-])c2)Sc2ccccc21	-	-	-	52	-	-	-	-
COCC(C)NC(=O)C1CC(=O)N(CCc2ccc(F)cc2)C1 (stereo not drawn)	.	.	-	-	-	-	.	.
Cn1c(NNC(=O)c2ccc(C(C)(C)C)cc2)cc(=O)n(C)c1=O	-	-	-	-	-	-	.	.
COc1ccc(/C=C/C(=O)NCc2cccnc2)cc1	-	-	-	-	-	-	.	.
COc1cc2nc(CN3CCN(S(=O)(=O)c4cc(C)ccc4C)CC3)[nH]c(=O)c2cc1OC	-	-	-	92	-	-	-	-
COc1ccc2oc(C(=O)Nc3ccccc3N3CCOCC3)c(C)c2c1	-	-	-	-	-	-	.	.
CSc1nnc(C)c(=O)n1COC(=O)COc1ccc(Cl)cc1	-	-	-	110	-	-	-	-
Cc1ccccc1/C=N/Nc1ccnc2cc(Cl)ccc12	-	-	-	70	-	-	-	-
CCOC(=O)c1c(N)sc2c1CCC(CC)C2 (stereo not drawn)	-	-	-	-	-	-	.	.
O=C1CCCC2=C1C(c1ccco1)Nc1ccc3ccccc3c12 (stereo not drawn)	74	-	-	103	-	-	50	-	Beacon interf DR=-
Oc1ccc(Nc2ccnc3cc(Cl)ccc23)cc1	-	-	-	-	-	-	.	.
Cc1cccc(OCC(=O)Nc2ccc(CN3CCOCC3)cc2)c1C	-	-	-	-	-	-	.	.
CCn1c2ccccc2c2nnc(SCC(N)=O)nc21	-	-	-	-	-	-	.	.
COc1ccc(NS(=O)(=O)c2ccc(O)c(C(=O)OCC(=O)N3CCCCC3)c2)cc1	-	-	-	-	-	-	.	.
O=C(Cn1cnc2sc(-c3ccccc3)cc2c1=O)NCCc1ccccc1	-	-	-	-	-	-	.	.
Cc1cc(-c2ccc([N+](=O)[O-])cc2)nc2ccccc12	-	-	-	-	-	-	.	.
CC(C)c1ccc(N(C(=O)c2ccc3c(c2)OCO3)C2C=CS(=O)(=O)C2)cc1 (stereo not drawn)	-	-	-	-	-	-	.	.
Cc1ccc(/C=N/Nc2ccnc3cc(Cl)ccc23)c(C)c1	-	-	-	62	-	-	-	-
Oc1ccc(/C=N/Nc2ccnc3cc(Cl)ccc23)c(O)c1	-	-	-	84	-	112	-	-
SMILES	Scp-1 inhibitor	HKDC1 inh	STEP block	DNMT1 inh	LMPTP inh	SUMO1-SIM PPI	DNMT1 inh conf	DNMT1 interf	others
C(=N\C(/N=C/c1ccco1)c1ccco1)/c1ccco1	-	-	-	71	-	-	-	-
C/C(CC(=O)Nc1ccccc1C#N)=N\NC(=O)c1ccncc1	-	-	-	82	-	-	-	-
CCC(c1nnc(SCC(=O)Nc2cccnc2Cl)n1-c1ccccc1)N(C)C (stereo not drawn)	-	-	-	-	-	-	.	.
O=C(CC[C@H]1O[C@@H](n2ccc(=O)[nH]c2=O)[C@H](O)[C@@H]1O)N1CCN(Cc2cccc3ccccc23)CC1	.	.	-	85	-	-	-	-
Cc1ccc(S(=O)(=O)c2c(N)n(CCCO)c3nc4ccccc4nc23)cc1	-	-	-	69.8	-	44.7	-	-
O=c1ccn([C@@H]2O[C@H](CO)[C@@H](O)[C@H]2O)c(=O)[nH]1	-	-	-	81	-	-	-	-
CC1=C(C(=O)N(C)C)CC(CC(=O)NC2CCCC2)C(=O)N1Cc1ccccc1 (stereo not drawn)	.	.	-	-	-	-	.	.
NC(=O)CC(NC(=O)Cc1ccc(Br)cc1)c1ccc(NC2CCCC2)c([N+](=O)[O-])c1 (stereo not drawn)	-	-	-	54	-	-	-	-
N#Cc1ccccc1CN1C(=O)c2ccccc2S1(=O)=O	-	-	-	-	-	-	.	.
O=C(/C=C/c1ccc(Br)o1)NCc1ccccc1	-	-	-	74	-	-	-	-
CCOc1cc(/C=C2\C(=O)NN(c3ccccc3)C2=O)cc([N+](=O)[O-])c1O	-	-	-	68	-	-	-	-
CCc1ccc(CN(Cc2cccnc2)C(=O)/C=C/c2ccc(OC)cc2)cc1	-	-	-	56.8	-	-	-	-
O=C(Nc1ccc(C(O)c2ccccc2)cc1)[C@@H]1O[C@H](CO)[C@H](O)[C@H](O)[C@H]1O (stereo partly drawn)	.	.	-	-	-	-	.	.
O=C(NCc1ccccc1C(F)(F)F)c1cccc2c1C(=O)c1ccc(N3CCOCC3)cc1S2(=O)=O	-	-	-	62	-	-	-	-
OCC1(Cc2cccc(Cl)c2)CCCN(Cc2cnn(-c3ccccc3)c2)C1 (stereo not drawn)	-	-	-	-	-	-	.	.
CCOC(=O)C(Cc1ccnc2ccccc12)=NO	-	-	-	-	-	-	.	.
O=C(c1cnccn1)N1CCc2ccccc2C1	-	-	-	-	-	-	.	.
COc1ccc(NS(=O)(=O)c2ccc(O)c(NC(=O)c3cc4c(C)nn(-c5ccc(F)cc5)c4s3)c2)cc1	-	-	-	97	-	-	69	-	Beacon interf DR=-
COc1ccc([C@H]2C[C@H](n3cc(COC(=O)c4ccccc4)nn3)[C@@H](O)CN2C(=O)c2cccs2)cc1	.	.	-	-	-	-	.	.
CCOC(=O)/C(C(=O)Nc1ccccc1Cl)=C1/NC(C)(C)Cc2ccccc21	-	-	-	-	-	-	.	.
O=C(Nc1nnc(-c2ccccc2)s1)c1ccc(F)cc1	-	-	-	72	-	-	-	-
O=C(Nc1ccc(Oc2ccccc2)cc1)c1csc(COCCO)n1	.	.	-	64	-	-	-	-
